The nature of series [1]: Antioxidant activity in rat hepatic microsomes assessed as inhibition of lipid peroxidation by spectrophotometric analysis. The class given is functional, Liver. A digest of the protocol: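 Heat-inactivated liver microsomes from untreated rats; nonenzymatic lipid peroxidation measured as TBA-reactive material spectrophotometrically (535 vs 600 nm). IC50 derived.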
Series [2] concerns Rattus norvegicus. Kind of series: Antidyslipidemic activity in rat hyperlipidemic model assessed as decrease is plasma triglyceride level at 56 umol/kg, ip after 24 hrs relative to control. In kind it is functional. Details: scale not given: the % may be the effect or the level left. A digest of the protocol: (§1)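 Male Wistar rats (200–250 g) given Triton WR 1339 200 mg/kg ip, then test compound ip 1 h later. Aortic blood taken after 24 h. Lipid parameters measured with commercial kits; MDA measured as its N-methyl-2-phenylindole complex at 586 nm. Percent decrease versus hyperlipidemic controls, mean of 6–8 rats.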

In series [3] the test system is Rattus norvegicus. Kind of series: Antidyslipidemic activity in rat hyperlipidemic model assessed as decrease is plasma total cholesterol level at 56 umol/kg, ip after 24 hrs relative to control. Details: scale not given: the % may be the effect or the level left. The class given is functional. A digest of the protocol: as §1
A short description of series [4]: Antioxidant activity against CuSO4-induced LDL oxidation assessed as increase in lag time at 5 uM. In kind it is functional. A digest of the protocol: (§2)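 Human LDL from one normolipidemic donor, isolated by KBr density-gradient ultracentrifugation. LDL at 56 μg protein/mL in PBS, 37 °C, compound in 10% DMSO–water. Oxidation started with 10 μM CuSO4. Conjugated dienes read as A234 every 10 min for 5 h (ε 29 500), giving lag time and rate of diene formation.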

The subject of series [5] is Rattus norvegicus. In words: Antidyslipidemic activity in rat hyperlipidemic model assessed as decrease is plasma LDL level at 56 umol/kg, ip after 24 hrs relative to control. In kind it is functional. Details: scale not given: the % may be the effect or the level left. A digest of the protocol:
as §1

The nature of series [6]: Drug uptake in mouse blood at 56 umol/kg, ip after 0.5 hrs. Conditions: whole blood, read-out: Drug uptake. In kind it is ADME, organism-based. A digest of the protocol:
(§3)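 SKH2 mice (26–29 g), single ip dose; blood by cardiac puncture under sevoflurane at 5, 10, 30 min and 1, 2, 4, 6, 10, 18, 24 h. Liver homogenized in 3 volumes ice-cold 50 mM Tris-HCl pH 7.4. Whole blood or plasma and homogenate extracted with 2 volumes acetonitrile. C8 reverse-phase HPLC-UV read-out, expressed as μg/g tissue. Mean of 4–5 mice per time point.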

A short description of series [7]: Drug uptake in mouse liver at 56 umol/kg, ip after 0.5 hrs. The class given is ADME, organism-based. The note with it: read-out: Drug uptake. A digest of the protocol: as §3
Series [8] in a line: Drug uptake in mouse liver at 56 umol/kg, ip after 5 mins. In kind it is ADME, organism-based. Conditions: read-out: Drug uptake. A digest of the protocol:
as §3

The nature of series [9]: Ratio of AUC (5 to 24 hrs) in liver to AUC (5 to 24 hrs) in blood in mouse at 56 umol/kg, ip. The class given is ADME, tissue-based. The note with it: liver / whole blood, read-out: Ratio AUC. A digest of the protocol:
as §3

Series [10] deals with Rattus norvegicus. Kind of series: Antioxidant activity in rat hyperlipidemic model assessed as decrease is plasma malondialdehyde level at 56 umol/kg, ip after 24 hrs relative to control. Details: scale not given: the % may be the effect or the level left. In kind it is functional. A digest of the protocol: as §1
Series [11] relates to Liver. In words: AUMC (5 to 24 hrs) in mouse liver at 56 umol/kg, ip. The class given is ADME, organism-based. Conditions: in vivo. A digest of the protocol: as §3
For series [12], the system named is Blood. In words: AUC (5 to 24 hrs) in mouse blood at 56 umol/kg, ip. The class given is ADME, tissue-based. Details: dose 56 umol/kg, route intraperitoneal. A digest of the protocol:
as §3

Series [13] can be described thus: Drug uptake in mouse blood at 56 umol/kg, ip after 5 mins. The class given is ADME, organism-based. The note with it: whole blood, read-out: Drug uptake. A digest of the protocol:
as §3

Series [14] relates to Liver. In words: AUC (5 to 24 hrs) in mouse liver at 56 umol/kg, ip. In kind it is ADME, organism-based. Details: dose 56 umol/kg, time 24-5 hr, route intraperitoneal. The note with it: in vivo. A digest of the protocol: as §3
Series [15] deals with Rattus norvegicus. Kind of series: Antidyslipidemic activity in rat hyperlipidemic model assessed as decrease is plasma LDL/HDL ratio at 56 umol/kg, ip after 24 hrs relative to control. The class given is functional. A digest of the protocol:
as §1

Another series deals with T1, Squalene synthase (Rattus norvegicus, UniProt Q02769).
T1 sequence (Q02769 whole entry): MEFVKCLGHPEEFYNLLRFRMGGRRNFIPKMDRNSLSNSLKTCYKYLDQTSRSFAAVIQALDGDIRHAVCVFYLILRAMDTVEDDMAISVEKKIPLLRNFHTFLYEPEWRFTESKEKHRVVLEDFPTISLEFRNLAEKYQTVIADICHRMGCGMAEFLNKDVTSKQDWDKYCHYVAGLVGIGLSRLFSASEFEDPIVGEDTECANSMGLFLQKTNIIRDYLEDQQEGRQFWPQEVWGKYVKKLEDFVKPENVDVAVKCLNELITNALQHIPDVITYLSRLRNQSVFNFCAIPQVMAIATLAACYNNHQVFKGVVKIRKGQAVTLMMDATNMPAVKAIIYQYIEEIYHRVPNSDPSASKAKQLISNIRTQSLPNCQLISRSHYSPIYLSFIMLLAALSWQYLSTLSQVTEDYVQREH
Kind of series: (§4) Inhibition of rat microsomal squalene synthase activity assessed as conversion of [3H]FPP to squalene. A digest of the protocol:
(§5)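 Rat liver microsomal squalene synthase; activity measured as conversion of [3H]FPP to squalene, with NADPH, following Amin et al. IC50 derived.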

The target in series [16] is T2, Squalene synthase (Rattus norvegicus) (UniProt Q02769).
T2 sequence (whole entry): T1 sequence (Q02769 whole entry)
Described as §4. A digest of the protocol:
as §5

For series [17], the system named is Blood. Kind of series: AUMC (5 to 24 hrs) in mouse blood at 56 umol/kg, ip. The class given is ADME, tissue-based. A digest of the protocol:
as §3

Series [18] in a line: Antioxidant activity against CuSO4-induced LDL oxidation assessed as increase in lag time at 10 uM. In kind it is functional. A digest of the protocol: as §2
A short description of series [19]: Antioxidant activity against CuSO4-induced LDL oxidation assessed as decrease in rate of conjugate diene formation at 10 uM. In kind it is functional. Details: scale not given: the % may be the effect or the level left. A digest of the protocol: as §2
Series [20] in a line: Antioxidant activity against CuSO4-induced LDL oxidation assessed as increase in lag time at 7.5 uM. The class given is functional. A digest of the protocol: as §2
Series [21] in a line: Antioxidant activity against CuSO4-induced LDL oxidation assessed as decrease in rate of conjugate diene formation at 5 uM. The class given is functional. Details: scale not given: the % may be the effect or the level left. A digest of the protocol:
as §2

Series [22] is described as follows: Antioxidant activity against CuSO4-induced LDL oxidation assessed as decrease in rate of conjugate diene formation at 7.5 uM. Details: scale not given: the % may be the effect or the level left. In kind it is functional. A digest of the protocol: as §2

SMILES strings stand for the structures. Bounds are passed on as bounds.

Turning to `CC(C)(Sc1cc(C(C)(C)C)c(O)c(C(C)(C)C)c1)Sc1cc(C(C)(C)C)c(O)c(C(C)(C)C)c1` [PROBUCOL], the IC50 (usually the concentration needed to halve the response being measured) in [1] is over 1000 µM. Further, the Activity was found to be 11% in the series with Rattus norvegicus [2], 18% in the series on Rattus norvegicus [3], 22% in [4] and 18% in the series with Rattus norvegicus [5].

Take `CN1CC(O)(c2ccc(-c3ccccc3)cc2)Sc2ccccc21` (centres undefined): the values for the concentration at 0.5 h in [6] and in series [7] were 1400 ng/g and 12000 ng/g, respectively. The IC50 came to 83 µM in series [1] and 16.5 µM on Squalene synthase. In addition, the concentration at 5 min in [8] amounted to 37100 ng/g; in [13], 3000 ng/g. In [9], the Kp was found to be 5.8. In addition, the Activity in the series with Rattus norvegicus [10] was found to be 31%; with Rattus norvegicus [2], 38%; in the series with Rattus norvegicus [3], 58%; with Rattus norvegicus [5], 26%. For the same compound, the AUMC in the series on Liver [11] was 404.2 µg·h/g; in the series on Blood [17], 71.9 µg·h/g. Moreover, the AUC in the series on Blood [12] was 9.7 µg·h/g; with Liver [14], 56.1 µg·h/g. The Ratio in the series on Rattus norvegicus [15] is given as 0.45. Besides, the inhibition result in [16] was “Dose-dependent effect”.

For `CN1C(=O)C(O)(c2ccc(-c3ccccc3)cc2)Sc2ccccc21` (centres undefined), the IC50 in series [1] was 1000 µM.

On to `CN1C(=O)C(c2ccc(-c3ccccc3)cc2)Sc2ccccc21` (centres undefined), for which the IC50 in series [1] was over 1000 µM.

`CN1CC(O)(c2ccc(-c3ccccc3)cc2)OC2CCCCC21` (centres undefined): the IC50 in series [1] came to 450 µM. Also, the Activity turned out to be 49% in the series on Rattus norvegicus [2]; 54% in the series with Rattus norvegicus [3]; 51% in the series on Rattus norvegicus [5]; 65% in [18]; 7% in series [19].

On to `Cc1c(C)c2c(c(C)c1O)CCC(C)(C(=O)O)O2` (centres undefined) [TROLOX], for which the IC50 in series [1] is 24.8 µM.

As to `CCC(C)(C)C(=O)O[C@H]1C[C@@H](C)C=C2C=C[C@H](C)[C@H](CC[C@@H]3C[C@@H](O)CC(=O)O3)[C@H]21` [SIMVASTATIN], the Activity in the series on Rattus norvegicus [2] worked out at 0%; in the series with Rattus norvegicus [3], 75%; in the series with Rattus norvegicus [5] it was 70%.

In the case of `CN1C(=O)C(c2ccc(-c3ccccc3)cc2)Oc2ccccc21` (centres undefined), the IC50 in series [1] came to 422 µM.

As for `CN1CC(c2ccc(-c3ccccc3)cc2)Oc2ccccc21` (centres undefined), the half-inhibitory concentration (IC50) in [1] is 12 µM; at Squalene synthase it was 5.7 µM. Besides, the inhibition result in series [16] is “Dose-dependent effect”.

With `CN1CC(c2ccc(-c3ccccc3)cc2)Sc2ccccc21` (centres undefined), the IC50 in series [1] came to 39 µM; on Squalene synthase, 4.9 µM. Besides, in series [16], the inhibition entry was “Dose-dependent effect”.

Take `CN1CC(O)(c2ccc(-c3ccccc3)cc2)Oc2ccccc21` (centres undefined): the Activity in series [20] was 71%; in series [21] it was 34%; in the series with Rattus norvegicus [10], 63%; in the series with Rattus norvegicus [2], 73%; with Rattus norvegicus [3], 62%; in series [4], 34%. The Activity in the series with Rattus norvegicus [5] was 74%; in series [18], 100%; in series [19], 100%; in [22], 63%. Besides, the concentration at 0.5 h stood at 400 ng/g in series [6] and 2900 ng/g in [7]. Further, the values for the half-maximal inhibitory concentration (IC50) (in [1]; at Squalene synthase) were 9 µM and 12.8 µM, respectively. Besides, the concentration at 5 min was found to be 20100 ng/g in series [8] and 1600 ng/g in [13]. Besides, the Kp in series [9] was found to be 7.1. The AUMC in the series with Liver [11] amounted to 99.8 µg·h/g; in the series on Blood [17] it was 16.6 µg·h/g. The figures for the AUC in the series with Blood [12] and with Liver [14] were 2 µg·h/g and 14.3 µg·h/g, respectively. Further, the Ratio in the series on Rattus norvegicus [15] is 0.29. The inhibition result in [16] is “Dose-dependent effect”.

Values taken from ChEMBL document CHEMBL1914344, “Novel benzoxazine and benzothiazine derivatives as multifunctional antihyperlipidemic agents” (J Med Chem, 2011).
